# Data taken from ChEMBL document CHEMBL1128278, “Design, synthesis, and structure--activity relationship studies for a new imidazole series of J774 macrophage specific acyl-CoA:cholesterol acyltransferase (ACAT) inhibitors” (J Med Chem, 1995).
# Key:
# [1] = molecular target: T1, Sterol O-acyltransferase 1 (Rattus norvegicus, UniProt O70536); experiment: Concentration required to inhibit 50% activity of Acyl coenzyme A:cholesterol acyltransferase 1 in vitro using rat liver microsome.; type: microsomes
# T1 sequence (O70536 whole entry): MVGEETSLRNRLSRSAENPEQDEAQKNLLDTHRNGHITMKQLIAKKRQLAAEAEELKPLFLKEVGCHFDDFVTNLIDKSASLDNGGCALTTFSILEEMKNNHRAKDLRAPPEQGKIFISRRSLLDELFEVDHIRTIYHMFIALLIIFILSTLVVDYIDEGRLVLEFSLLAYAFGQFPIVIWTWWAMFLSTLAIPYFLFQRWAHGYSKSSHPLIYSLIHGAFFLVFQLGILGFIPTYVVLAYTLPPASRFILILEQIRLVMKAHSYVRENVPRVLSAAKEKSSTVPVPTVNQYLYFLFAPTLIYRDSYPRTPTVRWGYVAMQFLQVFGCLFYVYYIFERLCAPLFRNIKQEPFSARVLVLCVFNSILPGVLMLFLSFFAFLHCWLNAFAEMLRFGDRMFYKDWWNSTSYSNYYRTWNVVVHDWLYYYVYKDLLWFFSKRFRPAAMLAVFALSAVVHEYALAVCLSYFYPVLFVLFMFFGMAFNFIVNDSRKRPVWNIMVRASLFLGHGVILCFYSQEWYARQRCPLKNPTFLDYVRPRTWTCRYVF
# Outline: (§1)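 Rat liver microsomes; ACAT activity read as [14C]cholesteryl oleate formed from [14C]oleoyl-CoA (pmol/min/mg). Inhibitors added in 5 µL DMSO. Duplicate assays with at least four inhibitor concentrations bracketing the IC50; IC50 is the concentration giving 50% inhibition of ACAT activity. Average range of replicates ±17%.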
# [2] = Acyl coenzyme A:cholesterol acyltransferase inhibition in cell culture measured in murine J774 macrophages.
# [3] = Acyl coenzyme A:cholesterol acyltransferase inhibition in cell culture measured in murine IC-21 macrophages.
# [4] = Acyl coenzyme A:cholesterol acyltransferase activity was determined in J774 macrophages by measuring the formation of labeled cholesteryl oleate (pmol/midmg) from [14C]oleoyl-CoA; type: functional
# Outline: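 J774 cells grown in high-glucose DMEM with 10% FBS at 37 °C, 6% CO2, then harvested for microsome preparation. ACAT activity in these microsomes measured as in the hepatic assay, as [14C]cholesteryl oleate formed from [14C]oleoyl-CoA, with inhibitors in DMSO. IC50 taken as the concentration giving 50% inhibition.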
# J774 = experiment: Concentration required to inhibit 50% activity of J774 macrophage cholesterol esterification; type: functional, cell-based; details: Mus musculus
# Outline: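 Intact J774A.1 cells, seeded at 3 x 10^4 cells/cm2 and grown 36 h, then loaded 17 h with ac-LDL in 10% FBS-DMEM. Inhibitors in DMSO (1.0% final) for 4 h, with [14C]oleate–BSA for the last 2 h. Cholesteryl ester separated by TLC and counted (nmol/h/mg Lowry protein).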
# [5] = molecular target: T1, Sterol O-acyltransferase 1; experiment: ACAT activity was determined in rat hepatic microsomes by measuring the formation of labeled cholesteryl oleate (pmol/midmg) from [14C]oleoyl-CoA; type: functional, Liver; outline: as §1
Structure (SMILES),IC50 ([1]; read-out: IC50),IC50 [2],other results
CCCCCCCN(CCCCCSc1nc(-c2ccc(OC)cc2)c(-c2ccc(OC)cc2)[nH]1)C(=O)Nc1ccc(F)cc1F,140 nM,80 nM,–
CCOCCOCCN(CCCCCSc1nc(-c2ccccc2)c(-c2ccccc2)[nH]1)C(=O)Nc1ccc(F)cc1F,50 nM,4010 nM,–
CCCCCCCN(CCCCCSc1nc(-c2ccco2)c(-c2ccco2)[nH]1)C(=O)Nc1ccc(F)cc1F,200 nM,450 nM,–
CCCCCCCN(CCCCCSc1nc(C2CCCCC2)c(C2CCCCC2)[nH]1)C(=O)Nc1ccc(F)cc1F,20 nM,640 nM,–
CCCCCCCN(CCCCCSc1nc(-c2ccc(OC)cc2)c(-c2ccc(OC)cc2)[nH]1)C(=O)Oc1ccccc1,640 nM,32 nM,–
CCCCCCCN(CCCCCSc1nc(-c2ccccc2OC)c(-c2ccccc2OC)[nH]1)C(=O)Nc1ccc(F)cc1F,350 nM,2070 nM,–
CCCCCCCN(CCCCCSc1nc(-c2ccc(N(C)C)cc2)c(-c2ccc(N(C)C)cc2)[nH]1)C(=O)Nc1ccc(F)cc1F,50 nM,80 nM,–
CC(C)NC(=O)N(CCN(C)CCSc1nc(-c2ccccc2)c(-c2ccccc2)[nH]1)CCN1CCOCC1,350 nM,6280 nM,–
O=C(Nc1ccc(F)cc1F)N(CCCCCSc1nc(-c2ccccc2)c(-c2ccccc2)[nH]1)CCOCCO,40 nM,6740 nM,–
CCCCCCCN(CCCCCSc1nc(-c2ccc(O)cc2)c(-c2ccc(O)cc2)[nH]1)C(=O)Nc1ccc(F)cc1F,2400 nM,4750 nM,–
CCCCCCCN(CCN(C)CCSc1nc(-c2ccccc2)c(-c2ccccc2)[nH]1)C(=O)Nc1ccc(F)cc1F,170 nM,1470 nM,–
CCCCCCCN(CCCCCSc1nc(-c2ccc(N(C)C)cc2)c(-c2ccc(N(C)C)cc2)[nH]1)C(=O)CC1CCCCC1,50 nM,16 nM,–
CCCCCCCN(CCCCCSc1nc(-c2ccccn2)c(-c2ccccn2)[nH]1)C(=O)Nc1ccc(F)cc1F,1000 nM,2250 nM,–
CCCCCCCN(CCCCCSc1nc(-c2ccc(OC)cc2)c(-c2ccc(OC)cc2)[nH]1)C(=O)NC(C)C,160 nM,4 nM,–
COCCOCCN(CCCCCSc1nc(-c2ccc(N(C)C)cc2)c(-c2ccc(N(C)C)cc2)[nH]1)C(=O)NC(C)C,–,7510 nM,IC50 [1]: Not Active
CCOCCOCCN(CCCCCSc1nc(-c2ccc(SC)cc2)c(-c2ccc(SC)cc2)[nH]1)C(=O)NC(C)C,280 nM,40 nM,–
CCCCCCCN(CCCCCSc1nc(C(C)C)c(C(C)C)[nH]1)C(=O)Nc1ccc(F)cc1F,20 nM,640 nM,–
CCCCCCCN(CCCCCSc1nc2c([nH]1)-c1ccccc1OCOc1ccccc1-2)C(=O)Nc1ccc(F)cc1F,30 nM,840 nM,–
CCCCCCCN(CCCCCSc1nc(-c2ccc(N(C)C)cc2)c(-c2ccc(N(C)C)cc2)[nH]1)C(=O)Oc1ccccc1,120 nM,60 nM,–
COCCOCCN(CCCCCSc1nc(-c2ccc(OC)cc2)c(-c2ccc(OC)cc2)[nH]1)C(=O)NC(C)C,500 nM,360 nM,–
CCCCCCCN(CCCCCSc1nc(-c2ccc(C)cc2)c(-c2ccc(C)cc2)[nH]1)C(=O)Nc1ccc(F)cc1F,80 nM,290 nM,–
CN(CCSc1nc(-c2ccccc2)c(-c2ccccc2)[nH]1)CCN(CCN1CCOCC1)C(=O)Nc1ccc(F)cc1F,240 nM,2740 nM,–
CCCCCCCN(CCOCCSc1nc(-c2ccccc2)c(-c2ccccc2)[nH]1)C(=O)Nc1ccc(F)cc1F,80 nM,3980 nM,–
CCCCCCCN(CCCCCSc1nc(-c2ccc(F)cc2)c(-c2ccc(F)cc2)[nH]1)C(=O)Nc1ccc(F)cc1F,40 nM,3500 nM,–
CCCCN(C)CCN(CCOCCSc1nc(-c2ccc(OC)cc2)c(-c2ccc(OC)cc2)[nH]1)C(=O)Nc1ccc(F)cc1F,1500 nM,–,IC50 [3]: 630 nM
CCCCCCCN(CCCCCSc1nc(-c2ccc(OC)cc2)c(-c2ccc(OC)cc2)[nH]1)C(=O)CC1CCCCC1,11 nM,29 nM,–

Structure (SMILES),IC50 ([1]; read-out: IC50),IC50 [2],other results
CC(C)NC(=O)N(CCCCCSc1nc(-c2ccccc2)c(-c2ccccc2)[nH]1)CCOCCO,90 nM,6840 nM,–
COc1ccc(-c2nc(SCCCCCN(CCCCCO)C(=O)NC(C)C)[nH]c2-c2ccc(OC)cc2)cc1,–,1000 nM,–
CCCCOCCN(CCCCCSc1nc(-c2ccccc2)c(-c2ccccc2)[nH]1)C(=O)Nc1ccc(F)cc1F,70 nM,1750 nM,–
CCN(CC)CCN(CCCCCSc1nc(-c2ccccc2)c(-c2ccccc2)[nH]1)C(=O)Nc1ccc(F)cc1F,80 nM,2180 nM,–
CCN(CC)CCN(CCCCCSc1nc(-c2ccccc2)c(-c2ccccc2)[nH]1)C(=O)NC(C)C,660 nM,580 nM,–
CCCCCCCN(CCOCCSc1nc(-c2ccccc2)c(-c2ccccc2)[nH]1)C(=O)NC(C)C,190 nM,990 nM,–
CCCCCCCN(CCCCCSc1nc(-c2ccc(C(F)(F)F)cc2)c(-c2ccc(C(F)(F)F)cc2)[nH]1)C(=O)Nc1ccc(F)cc1F,39900 nM,25000 nM,–
COc1ccc(-c2nc(SCCCCCN(CCOCCO)C(=O)Nc3ccc(F)cc3F)[nH]c2-c2ccc(OC)cc2)cc1,230 nM,840 nM,–
COc1ccc(-c2nc(SCCCCCN(CCN3CCOCC3)C(=O)Nc3ccc(F)cc3F)[nH]c2-c2ccc(OC)cc2)cc1,270 nM,1340 nM,–
CCCCCCCN(CCCCCSc1nc2c([nH]1)-c1ccccc1Oc1ccccc1-2)C(=O)Nc1ccc(F)cc1F,60 nM,1720 nM,–
CCCCCCCN(CCOCCSc1nc(-c2ccc(OC)cc2)c(-c2ccc(OC)cc2)[nH]1)C(=O)NC(C)C,850 nM,340 nM,–
CCCCCCCN(CCCCCSc1nc(-c2cccs2)c(-c2cccs2)[nH]1)C(=O)Nc1ccc(F)cc1F,60 nM,940 nM,–
CCCCCCCN(CCCCCSc1nc(-c2cccc(OC)c2)c(-c2cccc(OC)c2)[nH]1)C(=O)Nc1ccc(F)cc1F,40 nM,360 nM,–
CCCCCCCN(CCOCCSc1nc(-c2ccc(OC)cc2)c(-c2ccc(OC)cc2)[nH]1)C(=O)Nc1ccc(F)cc1F,2300 nM,500 nM,–
CCCCCCCN(CCCCCSc1nc(-c2ccc(N(C)C)cc2)c(-c2ccc(N(C)C)cc2)[nH]1)C(=O)NC(C)C,80 nM,3 nM,IC50 [4]: 0.6 nM; IC50 (J774): 4 nM; IC50 [5]: 80 nM
CCCCCCCN(CCCCCSc1nc(CCC)c(CCC)[nH]1)C(=O)Nc1ccc(F)cc1F,60 nM,2700 nM,–
CCCCCCCN(CCCCCSc1nc(-c2ccc(S(C)(=O)=O)cc2)c(-c2ccc(S(C)(=O)=O)cc2)[nH]1)C(=O)Nc1ccc(F)cc1F,> 50000 nM,2020 nM,–
COCCOCCN(CCCCCSc1nc(-c2ccc(OC)cc2)c(-c2ccc(OC)cc2)[nH]1)C(=O)Nc1ccc(F)cc1F,340 nM,250 nM,–
CCCCOCCN(CCCCCSc1nc(-c2ccccc2)c(-c2ccccc2)[nH]1)C(=O)NC(C)C,190 nM,840 nM,–
CCOCCOCCN(CCCCCSc1nc(-c2ccccc2)c(-c2ccccc2)[nH]1)C(=O)NC(C)C,30 nM,3020 nM,–
CCCCCCCN(CCCCCSc1nc(-c2ccc(SC)cc2)c(-c2ccc(SC)cc2)[nH]1)C(=O)Nc1ccc(F)cc1F,70 nM,50 nM,–
COc1ccc(-c2nc(SCCCOCCN(CCOCCO)C(=O)NC(C)C)[nH]c2-c2ccc(OC)cc2)cc1,480 nM,2420 nM,–
O=C(Nc1ccc(F)cc1F)N(CCCCCSc1nc(-c2ccccc2)c(-c2ccccc2)[nH]1)CCN1CCOCC1,70 nM,880 nM,–
CCCCCCCN(CCN(C)CCSc1nc(-c2ccccc2)c(-c2ccccc2)[nH]1)C(=O)NC(C)C,260 nM,2400 nM,–
CCCCCCCN(CCCCCSc1nc(-c2ccccc2)c(-c2ccccc2)[nH]1)C(=O)Nc1ccc(F)cc1F [LECIMIBIDE],–,1000 nM,IC50 [4]: 25 nM; IC50 (J774): 1000 nM
